The target in test [1] is T1, Mu-type opioid receptor (Mus musculus, UniProt P42866). Description: Displacement of [125I]BNtxA from mouse MOR expressed in CHO cell membranes after 90 mins by filter binding assay. A digest of the protocol: (§1)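 Competition binding with [125I]BNtxA (0.1 nM) in membranes of CHO cells expressing mouse MOR, DOR or KOR. Protein 10-20 μg mL-1, 90 min incubation. Ki obtained by nonlinear regression. At least 3 assays, mean ± SEM.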
For orientation: In a radioligand displacement assay an active substance lowers the binding of a labelled ligand.

The target of test [2] is T2, Kappa-type opioid receptor (Mus musculus, UniProt P33534). The test can be described thus: Displacement of [125I]BNtxA from mouse KOR expressed in CHO cell membranes after 90 mins by filter binding assay. A digest of the protocol: as §1
Test [3] addresses Delta-type opioid receptor (Mus musculus, UniProt P32300). Description: Displacement of [125I]BNtxA from mouse DOR expressed in CHO cell membranes after 90 mins by filter binding assay. The method in brief: as §1
Test [4] is filed under the species Mus musculus. The test can be described thus: Selectivity ratio of Ki for mouse KOR to Ki for mouse MOR.
The species named for test [5] is Mus musculus. Description: Selectivity ratio of Ki for mouse DOR to Ki for mouse MOR.
The target of test [6] is T1, Mu-type opioid receptor. The test can be described thus: Agonist activity at mouse MOR expressed in CHO cell membranes assessed as induction of [35S]GTPgammaS binding after 90 mins by scintillation spectroscopy. It counts as functional. The method in brief:
(§2)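 Agonist-stimulated [35S]GTPγS binding in membranes from opioid receptor-transfected cells. Membrane protein 50 µg mL-1, 90 min incubation. Potency taken as EC50. Three separate assays, each in triplicate, reported as mean ± SEM.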

In test [7] the target is Mu-type opioid receptor (Mus musculus) (UniProt P42866). Description: Agonist activity at mouse MOR expressed in CHO cell membranes assessed as induction of [35S]GTPgammaS binding after 90 mins by scintillation spectroscopy relative to DAMGO. It counts as functional. A general note: GTPγS is a poorly hydrolysed GTP analogue; its binding reports G protein activation.
The subject of test [8] is Mus musculus. The test can be described thus: Antinociceptive activity in CD1 mouse at 30 mg/kg, sc after 30 mins by radiant heat tail flick method relative to control. The format is functional. The method in brief: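 CD1 mice (n = 10) dosed sc at 30 mg kg-1. Radiant heat tail-flick tested 30 min after injection. Values given as mean ± SEM percent antinociception.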
A general note: Thermal pain tests record how soon the animal reacts.

In test [9] the test system is Mus musculus. The test can be described thus: Antinociceptive activity in icv dosed CD1 mouse after 15 mins by radiant heat tail flick method. It counts as functional. A digest of the protocol: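 Compounds given intracerebroventricularly to groups of mice (n = 5) as cumulative doses. Tail-flick tested 15 min later, at peak effect, to build the dose-response curve and ED50. Two independent determinations.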

In test [10] the test system is Mus musculus. Description: Antinociceptive activity in CD1 mouse at 30 mg/kg, sc after >24 hrs by radiant heat tail flick method. The format is functional, organism-based. The method in brief:
(§3)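 Time course in CD1 mice (n = 10) after sc dosing at 30 mg kg-1, measured by radiant heat tail flick. Two independent determinations.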

In test [11] the test system is Mus musculus. The test can be described thus: Antinociceptive activity in CD1 mouse at 7.5 ug, icv after >24 hrs by radiant heat tail flick method. The format is functional, organism-based. A digest of the protocol: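 Time course in CD1 mice (n = 10) after icv administration of 7.5 µg, measured by tail flick. Two independent determinations.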
Test [12] relates to Mus musculus. Description: Antinociceptive activity in CD1 mouse at 30 mg/kg, sc after 30 mins in presence of MOR antagonist beta-FNA by radiant heat tail flick method. The format is functional, organism-based. A digest of the protocol:
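CD1 mice (n = 10) given compound at 30 mg kg-1 sc, with or without β-funaltrexamine (40 mg kg-1 sc) 24 h before agonist. Tail-flick tested 30 min after the agonist.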

The target of test [13] is T2, Kappa-type opioid receptor. The test can be described thus: Agonist activity at mouse KOR expressed in CHO cell membranes assessed as induction of [35S]GTPgammaS binding after 90 mins by scintillation spectroscopy. It counts as functional. A digest of the protocol: as §2
Test [14] deals with Kappa-type opioid receptor (Mus musculus) (UniProt P33534). The test can be described thus: Agonist activity at mouse KOR expressed in CHO cell membranes assessed as induction of [35S]GTPgammaS binding after 90 mins by scintillation spectroscopy relative to U50488H. It counts as functional.
Test [15] has as its system Mus musculus. Description: Antinociceptive activity in CD1 mouse at 30 mg/kg, sc after 3 hrs by radiant heat tail flick method. It counts as functional, organism-based. The method in brief:
as §3

SMILES strings stand for the structures. The source made the active and inactive calls. The calls are words filed in the database; no cut-off is given here.

Broadly, the Ki is a dissociation constant, usually derived from enzyme kinetics or from competition with a known ligand. What is called EC50 is the concentration at which the effect is half-maximal. As a reminder, the Emax is the greatest response seen or fitted, relative to the assay's reference.

T1 sequence (P42866 whole entry): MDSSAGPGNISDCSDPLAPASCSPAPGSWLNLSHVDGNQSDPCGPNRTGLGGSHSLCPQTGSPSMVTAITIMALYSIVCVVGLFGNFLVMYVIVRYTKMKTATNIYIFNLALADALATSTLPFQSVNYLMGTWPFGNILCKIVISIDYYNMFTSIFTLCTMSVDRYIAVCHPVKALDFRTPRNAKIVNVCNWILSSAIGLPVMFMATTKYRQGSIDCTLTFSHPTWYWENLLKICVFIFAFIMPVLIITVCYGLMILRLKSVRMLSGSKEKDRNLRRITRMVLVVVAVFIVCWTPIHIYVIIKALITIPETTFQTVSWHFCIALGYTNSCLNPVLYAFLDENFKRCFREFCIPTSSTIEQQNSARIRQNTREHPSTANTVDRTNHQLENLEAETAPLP
Chain of Mu-type opioid receptor (Mus musculus) (P42866 whole entry): as above
Chain of Delta-type opioid receptor (P32300 whole entry): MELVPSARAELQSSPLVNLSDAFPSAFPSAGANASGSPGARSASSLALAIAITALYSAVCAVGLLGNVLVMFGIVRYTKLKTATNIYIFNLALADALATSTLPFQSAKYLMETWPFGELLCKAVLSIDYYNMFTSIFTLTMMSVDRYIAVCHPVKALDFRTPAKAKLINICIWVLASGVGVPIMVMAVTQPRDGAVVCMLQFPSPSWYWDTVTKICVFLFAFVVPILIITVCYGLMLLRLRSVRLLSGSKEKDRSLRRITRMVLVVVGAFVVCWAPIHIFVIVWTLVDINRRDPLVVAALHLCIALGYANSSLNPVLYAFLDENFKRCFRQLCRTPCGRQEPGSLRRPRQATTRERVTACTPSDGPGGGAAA
T2 sequence (P33534 whole entry): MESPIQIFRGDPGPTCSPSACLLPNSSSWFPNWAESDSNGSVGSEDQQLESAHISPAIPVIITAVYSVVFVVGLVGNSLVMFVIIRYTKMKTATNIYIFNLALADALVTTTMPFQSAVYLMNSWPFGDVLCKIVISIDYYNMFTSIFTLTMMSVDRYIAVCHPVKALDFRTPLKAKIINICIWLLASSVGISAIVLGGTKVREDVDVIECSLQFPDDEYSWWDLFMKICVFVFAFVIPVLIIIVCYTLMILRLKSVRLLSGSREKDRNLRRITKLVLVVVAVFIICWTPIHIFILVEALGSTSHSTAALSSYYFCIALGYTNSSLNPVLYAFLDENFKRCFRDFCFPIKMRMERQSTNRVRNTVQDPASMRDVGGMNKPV
Chain of Kappa-type opioid receptor (Mus musculus) (P33534 whole entry): as above

For `CN1CC[C@]23c4c5ccc(O)c4O[C@H]2[C@@H](NC(=O)c2ccncc2)CC[C@@]3(O)[C@H]1C5`, the inhibitory constant (Ki) was 7.02 nM at Mu-type opioid receptor [1], greater than 100 nM in test [2] and 173 nM in test [3]. In addition, the values for the Ratio Ki in the test listed under Mus musculus [4] and in the test listed under Mus musculus [5] were greater than 14.2 and 24.7, respectively. Moreover, the concentration for a half-maximal effect (EC50) on Mu-type opioid receptor [6] is 26.4 nM. The maximal response (Emax) in test [7] is 115%.

`CN1CC[C@]23c4c5ccc(O)c4O[C@H]2[C@@H](NC(=O)c2ccncc2)C=C[C@H]3[C@H]1C5`: the Ki amounted to 2 nM on Mu-type opioid receptor [1], 77.9 nM in test [2] and 65 nM in [3]. In addition, the figures for the Ratio Ki in the test listed under Mus musculus [4] and in the test listed under Mus musculus [5] were 39 and 32.5, respectively. Further, the EC50 on Mu-type opioid receptor [6] came out at 4.62 nM. In addition, the Emax in [7] amounted to 114%. This compound showed an MPE in the test on Mus musculus [8] of 38%. For the same compound, the ED50 with Mus musculus [9] was 2 µg.

`COc1ccc2c3c1O[C@H]1[C@@H](NC(=O)c4ccncc4)C=C[C@H]4[C@@H](C2)N(C)CC[C@@]341`: the Ki on Mu-type opioid receptor [1] was 40.6 nM; in [2] it was greater than 100 nM; in test [3], 424 nM. Besides, the Ratio Ki is greater than 2.5 in the test filed under Mus musculus [4] and 10.4 in the test listed under Mus musculus [5].

With `CN1CC[C@]23c4c5ccc(O)c4O[C@H]2[C@@H](NC(=O)c2ccncc2)CC[C@H]3[C@H]1C5`, the Ki on Mu-type opioid receptor [1] was 3.73 nM; in test [2], greater than 100 nM; in test [3], 198 nM. The Ratio Ki in the test listed under Mus musculus [4] was greater than 26.8; in the test listed under Mus musculus [5], 53.2. The 50% effective concentration (EC50) on Mu-type opioid receptor [6] is 8.16 nM. For the same compound, the Emax in test [7] turned out to be 115%. Besides, the MPE in the test on Mus musculus [8] turned out to be 78%. The result in the test on Mus musculus [10] and with Mus musculus [11] was Active. Besides, the ED50 with Mus musculus [9] is 0.7 µg. Further, in the test with Mus musculus [12], the outcome was inactive.

On to `CN1CC[C@]23c4c5ccc(O)c4O[C@H]2[C@@H](NC(=O)c2cccnc2)C=C[C@H]3[C@H]1C5`, for which the Ki is 1.25 nM at Mu-type opioid receptor [1], 19 nM in test [2] and 34.4 nM in test [3]. The Ratio Ki in the test listed under Mus musculus [4] is 15.2; in the test filed under Mus musculus [5] it was 27.5. For the same compound, the figures for the half-maximal effective concentration (EC50) (on Mu-type opioid receptor [6]; in [13]) were 2.83 nM and 58.8 nM, respectively. Besides, the results for the Emax in [7] and in test [14] were 114% and 87.9%, respectively. Further, the MPE in the test with Mus musculus [8] worked out at 35%. Besides, the ED50 in the test on Mus musculus [9] came to 0.51 µg.

Take `CN1CC[C@]23c4c5ccc(O)c4O[C@H]2[C@@H](O)C=C[C@H]3[C@H]1C5` [MORPHINE]: the outcome in the test on Mus musculus [15] was Active. This compound also came in with an ED50 in the test on Mus musculus [9] of 0.53 µg.

`CN1CC[C@]23c4c5ccc(O)c4O[C@H]2[C@H](NC(=O)/C=C/c2ccccc2)C=C[C@H]3[C@H]1C5`: the figures for the Emax in test [7] and in test [14] were 95.3% and 106%, respectively.

Turning to `CN1CC[C@]23c4c5ccc(O)c4O[C@H]2[C@@H](NC(=O)c2cccnc2)CC[C@H]3[C@H]1C5`, the results for the Ki (on Mu-type opioid receptor [1]; in test [2]; in [3]) were 3.29 nM, 119 nM and 130 nM, respectively. The Ratio Ki was 36.2 in the test listed under Mus musculus [4] and 39.6 in the test listed under Mus musculus [5]. For the same compound, the EC50 on Mu-type opioid receptor [6] was determined as 7.98 nM. Further, the maximal effect (Emax) in test [7] was 117%. For the same compound, the MPE with Mus musculus [8] was 83%. The outcome with Mus musculus [10] and in the test on Mus musculus [11] was Active. The compound further showed an ED50 in the test on Mus musculus [9] of 1.8 µg. Also, the outcome with Mus musculus [12] was inactive.

For the compound `CN1CC[C@]23c4c5ccc(O)c4O[C@H]2[C@@H](NC(=O)c2cccnc2)CC[C@@]3(O)[C@H]1C5`, the figures for the inhibitory constant (Ki) (on Mu-type opioid receptor [1]; in test [2]; in test [3]) were 6.91 nM, greater than 100 nM and 104 nM, respectively. For the same compound, the Ratio Ki in the test listed under Mus musculus [4] is greater than 14.5; in the test filed under Mus musculus [5], 15. The concentration giving a half-maximal response (EC50) on Mu-type opioid receptor [6] turned out to be 25.7 nM. The Emax in test [7] worked out at 121%.

Values taken from ChEMBL document CHEMBL4138045 (Medchemcomm, 2017).
